Drawing on PubChem BioAssay, this text covers viability, differential viability (reversal) and inhibition for 20 compounds.

A short description of test [1]: HUVEC growth inhibition – cell-based, human, primary screen (AID 575;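 active = viability at or below 30% in both replicate assays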;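 note: 100% = median of untreated cell wells with 0.1% DMSO on each plate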). The following applies: HUVEC proliferation, CellTiter-Glo luminescence, 72 h; at 10 µM; stronger effect = lower value. In outline: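 Assay system: Primary human umbilical vein endothelial cells | Quantity: 1250 cells per well | Medium: Supplemented EBM, 2% fetal bovine serum | Detection: CellTiter-Glo luminescence measuring cellular ATP | Read-out: % viability vs DMSO wells | Plate: Collagen-coated 384-well format | Times: 72 h exposure, 37 °C, 5% CO2, 30 min RT equilibration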
A general note: ATP-based viability assays read luminescence as a measure of living cells.

Test [2] is described as follows: H69AR cell proliferation blockers – human, duplicate replicates, primary screen (AID 580;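 active = viability at or under a set limit in both replicates, limit being median viability minus 3 SD, cut at about 48% in these data, passing the limit was not always enough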;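 note: 100% = mean luminescence of untreated wells and 0% = no signal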). As to conditions: H69AR lung tumor cells viability, ATP luminescence, 72 h; at 10 µM; stronger effect = lower value.
Test [3] is described as follows: MRP1 drug-resistance reversers in H69AR cells – cell-based, doxorubicin co-treatment, pilot screen (AID 601;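 active = viability loss from added drug above about 55%, and viability with drug at most 40%, in both replicates, limit read from the data, passing the limit was not always enough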). As to conditions: CellTiter-Glo, 72 h, at 10 µM; for differential viability (reversal): stronger effect = higher value.
The nature of test [4]: yeast transport mutant growth inhibition pilot in 384-well plates, post-Golgi transport modulator project (AID 636; in the data active = inhibition above about 31%). The following applies: absorbance 615 nm, about 18 h, stronger effect = higher value.
A short description of test [5]: growth suppression of yeast trafficking mutant, preliminary HTS, modulators of trafficking downstream of Golgi apparatus project, 1536-format plate, OD 615 nm (AID 637). As to conditions: yeast transport mutant growth, absorbance 615 nm, 18 h; stronger effect = higher value.
The mark [6] stands for this setting: H69AR cells + 2 uM doxorubicin, measured here: viability with 2 uM doxorubicin, stronger effect = lower value.
[7] abbreviates: H69AR cells, compound alone cytotoxicity.

The structures appear in SMILES notation. Active and inactive are the calls of the source. Cut-off read from the data, not from the text of the source, unless noted: active = inhibition above about 30%; inactive = the rest.

Usually viability stands for a read-out of living cells in per cent, often relative to untreated cells. By inhibition is commonly meant the drop in the measured response relative to a control, in per cent. As to `Cn1c(=O)c(=O)n(C)c2cc(S(=O)(=O)N3CCCCC3)ccc21`, the viability in test [1] was 111% (inactive); in test [2], 100% (inactive); in test [3] (setting [6]), 84.3%; in test [3] (setting [7]), 100%. Also, in test [3] (H69AR cells + 2 uM doxorubicin), the differential viability (reversal) is 16.1% (inactive). For the same compound, the results for the inhibition in test [4] and in test [5] were -3.07% (inactive) and 0.16% (inactive), respectively.

As to `Cc1cc(C)c2c(N)c(C(=O)c3ccccc3)oc2n1`, the viability was 80.2% (inactive) in test [1], 90.4% (inactive) in test [2], 92.1% in test [3] (setting [6]) and 90.4% in test [3] (setting [7]). Besides, the differential viability (reversal) in test [3] (H69AR cells + 2 uM doxorubicin) was -1.71% (inactive). Further, the values for the inhibition in test [4] and in test [5] were -7.6% (inactive) and 2.22% (inactive), respectively.

For `CCC(=O)c1ccc(OCC(=O)N2CCc3cc(OC)c(OC)cc3C2)cc1`, the viability in test [1] was 101% (inactive); in test [2] it was 82.9% (inactive); in test [3] (setting [6]), 94.1%; in test [3] (setting [7]), 82.9%. In addition, in test [3] (H69AR cells + 2 uM doxorubicin), the differential viability (reversal) was -11.2% (inactive). For the same compound, the results for the inhibition in test [4] and in test [5] were -2.34% (inactive) and -4.6% (inactive), respectively.

With `COc1ccc(C(=O)N2CCN(C(=O)c3ccco3)CC2)cc1OC`, the viability was 87.2% (inactive) in test [1], 95.9% (inactive) in test [2], 91.1% in test [3] (setting [6]) and 95.9% in test [3] (setting [7]). Moreover, the differential viability (reversal) in test [3] (H69AR cells + 2 uM doxorubicin) is 4.87% (inactive). Also, the inhibition is -5.73% (inactive) in test [4] and 0.32% (inactive) in test [5].

With `Nc1nc(SCc2nc3scc(-c4cccs4)c3c(=O)[nH]2)n[nH]1`, the viability in test [1] was 77.5% (inactive); in test [2], 93.4% (inactive); in test [3] (setting [6]), 97.3%; in test [3] (setting [7]), 93.4%. Also, the differential viability (reversal) in test [3] (H69AR cells + 2 uM doxorubicin) is -3.9% (inactive). In addition, the inhibition in test [4] is -2.67% (inactive); in test [5] it was 0.32% (inactive).

As for `COC(=O)Cc1c(C)c2ccc(OCC(=O)N3CCOCC3)cc2oc1=O`, the viability in test [1] was 107% (inactive); in test [2] it was 100% (inactive); in test [3] (setting [6]) it was 87.8%; in test [3] (setting [7]), 100%. Besides, in test [3] (H69AR cells + 2 uM doxorubicin), the differential viability (reversal) was 12.4% (inactive). The inhibition in test [4] was -4.67% (inactive); in test [5] it was 17% (inactive).

For the compound `CCCc1ccc(C(C)NC(=O)c2cnccn2)cc1` (stereo not given), the viability is 87.3% (inactive) in test [1], 100% (inactive) in test [2], 83.5% in test [3] (setting [6]) and 100% in test [3] (setting [7]). The differential viability (reversal) in test [3] (H69AR cells + 2 uM doxorubicin) is 16.6% (inactive). Also, the figures for the inhibition in test [4] and in test [5] were -5.26% (inactive) and 2.06% (inactive), respectively.

As for `NC(=O)c1cc(-c2ccccc2)nc(Oc2ccccc2)n1`, the viability in test [1] was 108% (inactive); in test [2], 98.7% (inactive); in test [3] (setting [6]), 95%; in test [3] (setting [7]), 98.7%. In addition, in test [3] (H69AR cells + 2 uM doxorubicin), the differential viability (reversal) is 3.71% (inactive). Moreover, the inhibition in test [4] was -8% (inactive); in test [5], -0.63% (inactive).

In the case of `O=C(CCCCn1c(=O)[nH]c2ccsc2c1=O)NCc1cccnc1`, the viability in test [1] was 96.3% (inactive); in test [2], 99.1% (inactive); in test [3] (setting [6]), 97.1%; in test [3] (setting [7]), 99.1%. In addition, the differential viability (reversal) in test [3] (H69AR cells + 2 uM doxorubicin) was 2.01% (inactive). Moreover, the inhibition was -1.18% (inactive) in test [4] and -0.63% (inactive) in test [5].

For the compound `COc1ccc(Nc2ncc3c(n2)CC(c2ccc(OC)cc2)CC3=O)cc1` (stereo not given), the viability is 84.4% (inactive) in test [1], 97.4% (inactive) in test [2], 93.6% in test [3] (setting [6]) and 97.4% in test [3] (setting [7]). Further, the differential viability (reversal) in test [3] (H69AR cells + 2 uM doxorubicin) was 3.81% (inactive). The results for the inhibition in test [4] and in test [5] were -4% (inactive) and 4.92% (inactive), respectively.

Consider `O=C(Cc1ccsc1-c1ccccc1)NO`, for which the viability in test [1] is 72.8% (inactive); in test [2] it was 1.73% (active); in test [3] (setting [6]) it was 1.39%; in test [3] (setting [7]), 1.73%. The differential viability (reversal) in test [3] (H69AR cells + 2 uM doxorubicin) was 0.35% (inactive). Further, the values for the inhibition in test [4] and in test [5] were -3.82% (inactive) and 4.29% (inactive), respectively.

On to `N#Cc1c(-c2ccccc2)nc(N2CCCCCC2)[nH]c1=O`, for which the viability in test [1] is 91.5% (inactive); in test [2], 88.2% (inactive); in test [3] (setting [6]), 91.7%; in test [3] (setting [7]) it was 88.2%. In test [3] (H69AR cells + 2 uM doxorubicin), the differential viability (reversal) was -3.53% (inactive). Moreover, the inhibition in test [4] is -4.8% (inactive); in test [5] it was -3.02% (inactive).

In the case of `CC(C)NC(=O)c1ccccc1NC(=O)c1ccccc1N(C)S(C)(=O)=O`, the viability is 103% (inactive) in test [1], 88.9% (inactive) in test [2], 93% in test [3] (setting [6]) and 88.9% in test [3] (setting [7]). For the same compound, the differential viability (reversal) in test [3] (H69AR cells + 2 uM doxorubicin) was -4.12% (inactive). The inhibition in test [4] was -7.37% (inactive); in test [5] it was 1.9% (inactive).

As for `O=C(COc1ccccc1Cl)N1CCCC1`, the viability in test [1] is 105% (inactive); in test [2] it was 91.9% (inactive); in test [3] (setting [6]) it was 92.3%; in test [3] (setting [7]) it was 91.9%. Also, the differential viability (reversal) in test [3] (H69AR cells + 2 uM doxorubicin) was -0.435% (inactive). In addition, the inhibition in test [4] is 2.24% (inactive); in test [5] it was -4.6% (inactive).

For the compound `O=C(O)c1ccccc1S`, the viability in test [1] was 84.4% (inactive); in test [2] it was 74.7% (inactive); in test [3] (setting [6]), 67.8%; in test [3] (setting [7]), 74.7%. Moreover, the differential viability (reversal) in test [3] (H69AR cells + 2 uM doxorubicin) was 6.9% (inactive). For the same compound, the inhibition is -2.34% (inactive) in test [4] and 3.5% (inactive) in test [5].

As to `CN(C)c1cccc(N=C2C=C(N3CCOCC3)CC(C)(C)C2)c1`, the viability in test [1] was 106% (inactive); in test [2], 91.8% (inactive); in test [3] (setting [6]), 93.7%; in test [3] (setting [7]) it was 91.8%. The differential viability (reversal) in test [3] (H69AR cells + 2 uM doxorubicin) was -1.85% (inactive). In addition, the inhibition in test [4] was -1.04% (inactive); in test [5], -8.41% (inactive).

For the compound `c1ccc(CCc2nn3c(Cn4cnc5ccccc54)nnc3s2)cc1`, the viability in test [1] is 75.8% (inactive); in test [2], 81.8% (inactive); in test [3] (setting [6]), 85.4%; in test [3] (setting [7]) it was 81.8%. In addition, in test [3] (H69AR cells + 2 uM doxorubicin), the differential viability (reversal) is -3.56% (inactive). In addition, the inhibition was -1.18% (inactive) in test [4] and 11.4% (inactive) in test [5].

For the compound `O=C(NCc1ccco1)C1Cc2ccccc2CN1S(=O)(=O)c1ccccc1F` (stereo not given), the viability was 57.5% (inactive) in test [1], 25.3% (active) in test [2], 34.6% in test [3] (setting [6]) and 25.3% in test [3] (setting [7]). Further, the differential viability (reversal) in test [3] (H69AR cells + 2 uM doxorubicin) is -9.23% (inactive). Also, the inhibition in test [4] was -1.95% (inactive); in test [5], 1.27% (inactive).

Consider `Nc1nc(C(=O)N2CCOCC2)nn1S(=O)(=O)c1ccc(Cl)cc1`, for which the viability in test [1] is 99.1% (inactive); in test [2] it was 95.2% (inactive); in test [3] (setting [6]), 97%; in test [3] (setting [7]) it was 95.2%. In addition, the differential viability (reversal) in test [3] (H69AR cells + 2 uM doxorubicin) is -1.83% (inactive). For the same compound, the figures for the inhibition in test [4] and in test [5] were -1.3% (inactive) and -0.95% (inactive), respectively.

As to `CCOC(=O)c1c(NC(=O)c2ccoc2C)sc2c1CCC2`, the viability in test [1] is 93.3% (inactive); in test [2], 78.9% (inactive); in test [3] (setting [6]), 88.6%; in test [3] (setting [7]), 78.9%. Moreover, the differential viability (reversal) in test [3] (H69AR cells + 2 uM doxorubicin) was -9.7% (inactive). The inhibition is -3.82% (inactive) in test [4] and 0.95% (inactive) in test [5].
